Reference: ChEMBL document CHEMBL1144581, “alpha-Amino acid derivatives as proton pump inhibitors and potent anti-ulcer agents” (2007)
Activity calls are given as the source filed them. The rule behind the calls is not given here.

Assays:
Rattus norvegicus [1] = species: Rattus norvegicus; experiment: Inhibition of gastric H+/K(+)-ATPase activity in Sprague-Dawley rat microsomal vesicles at 100 uM in presence of 0.3 mM of ATP; type: microsomes; details: Stomach, Microsome
Summary of the method: (§1)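 Rat gastric microsomes were prepared by density gradient and differential centrifugation. The medium held 40 mM Tris-HCl pH 7.4, 2 mM MgCl2, 10 mM KCl (water for blank) and […] vesicular protein. Compound was preincubated 30 min at 37 °C. Tris-ATP at 0.3, 1.0 or 3 mM was then added for 20 min and stopped with chilled 10% TCA. Released Pi was read at 530 nm; % inhibition vs control.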

Rattus norvegicus [2] = species: Rattus norvegicus; experiment: Inhibition of gastric H+/K(+)-ATPase activity in Sprague-Dawley rat microsomal vesicles at 3 uM in presence of 3.0 mM of ATP; type: microsomes; details: Stomach, Microsome; summary of the method: as §1
Rattus norvegicus [3] = species: Rattus norvegicus; experiment: Inhibition of p-NPPase in Sprague-Dawley rat microsomal vesicles at 3 uM in presence of 3.0 mM of p-NPP; type: microsomes; details: Microsome
Summary of the method: (§2)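 Rat gastric microsomes were assayed in 10 mM PIPES/Tris pH 7.0 with 5 mM KCl. Compound was preincubated 30 min at 37 °C. p-NPP at 1.0, 3.0 or 5.0 mM was added and incubated 20 min at 37 °C, then stopped with 0.5 N NaOH. p-Nitrophenol release was read at 410 nm; % inhibition vs control.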

Rattus norvegicus [4] = species: Rattus norvegicus; experiment: Inhibition of gastric H+/K(+)-ATPase activity in Sprague-Dawley rat microsomal vesicles at 30 uM in presence of 3.0 mM of ATP; type: microsomes; details: Stomach, Microsome; summary of the method: as §1
Rattus norvegicus [5] = experiment: Antisecretory activity in rat pylorus ligation-induced ulcer model assessed as inhibition of free acidity of gastric juice at 20 mg/kg; type: functional, organism-based; design: dose 20 mg/kg
Summary of the method: (§3)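 Sprague Dawley rats (130-150 g) fasted 24 h with water ad libitum; pylorus ligated through a midline incision under ether anesthesia. Dosing oral, 1 h before ligation. Gastric juice free and total acidity titrated against 0.01 N NaOH, with Topfer's reagent and phenolphthalein as indicators. Values expressed as ratio of percent inhibition, treated vs control group.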

Rattus norvegicus [6] = species: Rattus norvegicus; experiment: Inhibition of p-NPPase in Sprague-Dawley rat microsomal vesicles at 10 uM in presence of 3.0 mM of p-NPP; type: microsomes; details: Microsome; summary of the method: as §2
Rattus norvegicus [7] = species: Rattus norvegicus; experiment: Inhibition of gastric H+/K(+)-ATPase activity in Sprague-Dawley rat microsomal vesicles at 10 uM in presence of 0.3 mM of ATP; type: microsomes; details: Stomach, Microsome; summary of the method: as §1
Rattus norvegicus [8] = species: Rattus norvegicus; experiment: Inhibition of p-NPPase in Sprague-Dawley rat microsomal vesicles at 30 uM in presence of 1.0 mM of p-NPP; type: microsomes; details: Microsome; summary of the method: as §2
Rattus norvegicus [9] = species: Rattus norvegicus; experiment: Antisecretory activity in rat pylorus ligation-induced ulcer model determined by ratio of total acidity inhibition in drug treated to untreated control; type: functional; summary of the method: as §3
Rattus norvegicus [10] = species: Rattus norvegicus; experiment: Inhibition of p-NPPase in Sprague-Dawley rat microsomal vesicles at 100 uM in presence of 3.0 mM of p-NPP; type: microsomes; details: Microsome; summary of the method: as §2
Rattus norvegicus [11] = species: Rattus norvegicus; experiment: Inhibition of p-NPPase in Sprague-Dawley rat microsomal vesicles at 100 uM in presence of 5.0 mM of p-NPP; type: microsomes; details: Microsome; summary of the method: as §2
Rattus norvegicus [12] = species: Rattus norvegicus; experiment: Inhibition of p-NPPase in Sprague-Dawley rat microsomal vesicles at 1000 uM in presence of 1.0 mM of p-NPP; type: microsomes; details: Microsome; summary of the method: as §2
Rattus norvegicus [13] = species: Rattus norvegicus; experiment: Inhibition of gastric H+/K(+)-ATPase activity in Sprague-Dawley rat microsomal vesicles at 1000 uM in presence of 1.0 mM of ATP; type: microsomes; details: Stomach, Microsome; summary of the method: as §1
Rattus norvegicus [14] = species: Rattus norvegicus; experiment: Inhibition of p-NPPase in Sprague-Dawley rat microsomal vesicles at 1000 uM in presence of 3.0 mM of p-NPP; type: microsomes; details: Microsome; summary of the method: as §2
Rattus norvegicus [15] = species: Rattus norvegicus; experiment: Inhibition of p-NPPase in Sprague-Dawley rat microsomal vesicles at 30 uM in presence of 5.0 mM of p-NPP; type: microsomes; details: Microsome; summary of the method: as §2
Rattus norvegicus [16] = species: Rattus norvegicus; experiment: Inhibition of gastric H+/K(+)-ATPase activity in Sprague-Dawley rat microsomal vesicles at 300 uM in presence of 0.3 mM of ATP; type: microsomes; details: Stomach, Microsome; summary of the method: as §1
Rattus norvegicus [17] = species: Rattus norvegicus; experiment: Inhibition of p-NPPase in Sprague-Dawley rat microsomal vesicles at 100 uM in presence of 1.0 mM of p-NPP; type: microsomes; details: Microsome; summary of the method: as §2
Rattus norvegicus [18] = species: Rattus norvegicus; experiment: Inhibition of p-NPPase in Sprague-Dawley rat microsomal vesicles at 10 uM in presence of 5.0 mM of p-NPP; type: microsomes; details: Microsome; summary of the method: as §2
Rattus norvegicus [19] = species: Rattus norvegicus; experiment: Inhibition of p-NPPase in Sprague-Dawley rat microsomal vesicles at 300 uM in presence of 1.0 mM of p-NPP; type: microsomes; details: Microsome; summary of the method: as §2
Rattus norvegicus [20] = species: Rattus norvegicus; experiment: Antisecretory activity in rat pylorus ligation-induced ulcer model determined by ratio of free acidity inhibition in drug treated to untreated control; type: functional; summary of the method: as §3
Rattus norvegicus [21] = species: Rattus norvegicus; experiment: Inhibition of gastric H+/K(+)-ATPase activity in Sprague-Dawley rat microsomal vesicles at 3 uM in presence of 0.3 mM of ATP; type: microsomes; details: Stomach, Microsome; summary of the method: as §1
Rattus norvegicus [22] = species: Rattus norvegicus; experiment: Inhibition of gastric H+/K(+)-ATPase activity in Sprague-Dawley rat microsomal vesicles at 10 uM in presence of 3.0 mM of ATP; type: microsomes; details: Stomach, Microsome; summary of the method: as §1
Rattus norvegicus [23] = species: Rattus norvegicus; experiment: Inhibition of gastric H+/K(+)-ATPase activity in Sprague-Dawley rat microsomal vesicles at 300 uM in presence of 1.0 mM of ATP; type: microsomes; details: Stomach, Microsome; summary of the method: as §1
Rattus norvegicus [24] = species: Rattus norvegicus; experiment: Inhibition of gastric H+/K(+)-ATPase activity in Sprague-Dawley rat microsomal vesicles at 30 uM in presence of 0.3 mM of ATP; type: microsomes; details: Stomach, Microsome; summary of the method: as §1
Rattus norvegicus [25] = species: Rattus norvegicus; experiment: Inhibition of p-NPPase in Sprague-Dawley rat microsomal vesicles at 30 uM in presence of 3.0 mM of p-NPP; type: microsomes; details: Microsome; summary of the method: as §2
Rattus norvegicus [26] = species: Rattus norvegicus; experiment: Inhibition of p-NPPase in Sprague-Dawley rat microsomal vesicles at 3 uM in presence of 1.0 mM of p-NPP; type: microsomes; details: Microsome; summary of the method: as §2
Rattus norvegicus [27] = species: Rattus norvegicus; experiment: Inhibition of gastric H+/K(+)-ATPase activity in Sprague-Dawley rat microsomal vesicles at 100 uM in presence of 3.0 mM of ATP; type: microsomes; details: Stomach, Microsome; summary of the method: as §1
Rattus norvegicus [28] = species: Rattus norvegicus; experiment: Inhibition of p-NPPase in Sprague-Dawley rat microsomal vesicles at 10 uM in presence of 1.0 mM of p-NPP; type: microsomes; details: Microsome; summary of the method: as §2
Rattus norvegicus [29] = species: Rattus norvegicus; experiment: Inhibition of p-NPPase in Sprague-Dawley rat microsomal vesicles at 300 uM in presence of 3.0 mM of p-NPP; type: microsomes; details: Microsome; summary of the method: as §2
Rattus norvegicus [30] = species: Rattus norvegicus; experiment: Inhibition of gastric H+/K(+)-ATPase activity in Sprague-Dawley rat microsomal vesicles at 30 uM in presence of 1.0 mM of ATP; type: microsomes; details: Stomach, Microsome; summary of the method: as §1
Rattus norvegicus [31] = species: Rattus norvegicus; experiment: Inhibition of gastric H+/K(+)-ATPase activity in Sprague-Dawley rat microsomal vesicles at 10 uM in presence of 1.0 mM of ATP; type: microsomes; details: Stomach, Microsome; summary of the method: as §1
Rattus norvegicus [32] = species: Rattus norvegicus; experiment: Inhibition of gastric H+/K(+)-ATPase activity in Sprague-Dawley rat microsomal vesicles at 100 uM in presence of 1.0 mM of ATP; type: microsomes; details: Stomach, Microsome; summary of the method: as §1
Rattus norvegicus [33] = species: Rattus norvegicus; experiment: Inhibition of gastric H+/K(+)-ATPase activity in Sprague-Dawley rat microsomal vesicles at 300 uM in presence of 3.0 mM of ATP; type: microsomes; details: Stomach, Microsome; summary of the method: as §1
Rattus norvegicus [34] = species: Rattus norvegicus; experiment: Inhibition of gastric H+/K(+)-ATPase activity in Sprague-Dawley rat microsomal vesicles at 1000 uM in presence of 3.0 mM of ATP; type: microsomes; details: Stomach, Microsome; summary of the method: as §1
Rattus norvegicus [35] = species: Rattus norvegicus; experiment: Inhibition of gastric H+/K(+)-ATPase activity in Sprague-Dawley rat microsomal vesicles at 10 umol; type: microsomes; details: Stomach, Microsome; summary of the method: as §1
Rattus norvegicus [36] = species: Rattus norvegicus; experiment: Inhibition of gastric H+/K(+)-ATPase activity in Sprague-Dawley rat microsomal vesicles at 1000 uM in presence of 0.3 mM of ATP; type: microsomes; details: Stomach, Microsome; summary of the method: as §1
Rattus norvegicus [37] = species: Rattus norvegicus; experiment: Inhibition of gastric H+/K(+)-ATPase activity in Sprague-Dawley rat microsomal vesicles at 3 uM in presence of 1.0 mM of ATP; type: microsomes; details: Stomach, Microsome; summary of the method: as §1
Rattus norvegicus [38] = experiment: Antisecretory activity in rat pylorus ligation-induced ulcer model assessed as inhibition of total acidity of gastric juice at 20 mg/kg; type: functional, organism-based; design: dose 20 mg/kg; summary of the method: as §3
Rattus norvegicus [39] = species: Rattus norvegicus; experiment: Inhibition of gastric proton pump activity of gastric H(+)/K(+) ATPase in Sprague-Dawley rat microsomal vesicles after washing at 10 uM; type: microsomes; details: Stomach, Microsome
Rattus norvegicus [40] = experiment: Antisecretory activity in rat pylorus ligation-induced ulcer model assessed as inhibition of free acidity of gastric juice at 10 mg/kg; type: functional, organism-based; design: dose 10 mg/kg; summary of the method: as §3
Rattus norvegicus [41] = species: Rattus norvegicus; experiment: Inhibition of gastric proton pump activity of gastric H(+)/K(+) ATPase in Sprague-Dawley rat microsomal vesicles before washing at 10 uM; type: microsomes; details: Stomach, Microsome

| SMILES | inhibition (Rattus norvegicus [2]) | inhibition (Rattus norvegicus [3]) | inhibition (Rattus norvegicus [4]) | inhibition (Rattus norvegicus [6]) | inhibition (Rattus norvegicus [7]) | inhibition (Rattus norvegicus [8]) | inhibition (Rattus norvegicus [11]) | inhibition (Rattus norvegicus [15]) | inhibition (Rattus norvegicus [18]) | inhibition (Rattus norvegicus [21]) | inhibition (Rattus norvegicus [22]) | inhibition (Rattus norvegicus [24]) | inhibition (Rattus norvegicus [25]) | inhibition (Rattus norvegicus [26]) | inhibition (Rattus norvegicus [28]) | inhibition (Rattus norvegicus [30]) | inhibition (Rattus norvegicus [31]) | inhibition (Rattus norvegicus [37]) | Activity (Rattus norvegicus [38]) | other results |
| --- | --- | --- | --- | --- | --- | --- | --- | --- | --- | --- | --- | --- | --- | --- | --- | --- | --- | --- | --- | --- |
| O=C1N[C@H](C(=O)O)[C@H](/C=C/c2ccccc2)O1 (relative stereo) | 25% | 26% | 34% | 16% | 23% | 33% | 16% | 13% | 5% | 20% | 30% | 27% | 8% | 13% | 16% | 12% | 28% | 12% | Active | inhibition (Rattus norvegicus [1]): 32%; Activity (Rattus norvegicus [5]): Active; Activity (Rattus norvegicus [9]): 1.07; inhibition (Rattus norvegicus [10]): 18%; inhibition (Rattus norvegicus [12]): 85%; inhibition (Rattus norvegicus [13]): 55%; inhibition (Rattus norvegicus [14]): 38%; inhibition (Rattus norvegicus [16]): 51%; inhibition (Rattus norvegicus [17]): 42%; inhibition (Rattus norvegicus [19]): 56%; Activity (Rattus norvegicus [20]): 0.96; inhibition (Rattus norvegicus [23]): 51%; inhibition (Rattus norvegicus [27]): 28%; inhibition (Rattus norvegicus [29]): 35%; inhibition (Rattus norvegicus [32]): 16%; inhibition (Rattus norvegicus [33]): 46%; inhibition (Rattus norvegicus [34]): 50%; inhibition (Rattus norvegicus [35]): 59%; inhibition (Rattus norvegicus [36]): 67% |
| COc1ccc2[nH]c([S+]([O-])Cc3ncc(C)c(OC)c3C)nc2c1 (stereo not given) | 34% | 28% | 76% | 52% | 56% | 77% | 96% | 79% | 48% | 38% | 53% | 75% | 78% | 28% | 54% | 71% | 51% | 38% | Active | inhibition (Rattus norvegicus [39]): 90%; Activity (Rattus norvegicus [40]): Active; inhibition (Rattus norvegicus [41]): 60% |
